SDO1 yeast rescue: restores growth of sdo1-depleted yeast | actives 0.21% (n = 140,000) | S. cerevisiae sdo1-depleted JHY4D growth rescue, OD600 30 h; hits give high values; pdr5 snq2 efflux-pump mutant strain | AID 817 | z-score at 10 µM;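 active = z-score above 3 at both the 24 hr and the 30 hr optical density reads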;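 also: z-score against mean and SD of all compound wells on the same plate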
Yeast growth inh: chemicals that inhibit yeast BB579 growth in restrictive medium (lifespan-shortening candidates) | S. cerevisiae BB579 growth, OD615, 48 h | inhibition, % at 10 µM | actives 0.51% (n = 140,000) | AID 804;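 active = inhibition above a set limit, 3 SD over the mean compound inhibition, cut at about 44% in these data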
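Test system: S. cerevisiae DeaD strain BB579 yeast; Medium: restrictive CSMM-D medium; Compound: one dose, 10 µM compound with 0.25% DMSO; Incubation: 4 h cell preincubation, 48 h compound exposure, 30 °C humidified; Signal: OD at 615 nm; Benchmarks: amphotericin B at 10 µg/mL as positive control.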
RBBP9 inh: inhibitors of human serine hydrolase RBBP9. O75884. inhibition, % at 7.94 µM. recombinant RBBP9, FP-Rh probe fluorescence polarization. actives 0.2% (n = 220,000). AID 1515;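 active = inhibition above the campaign mean of all tested compounds plus 3 SD, cut at about 14% in these data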;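 also: plate controls were DMSO wells with RBBP9 for no effect and wells lacking RBBP9 protein for full effect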
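System: RBBP9 protein / Quantity: 2.5 µM RBBP9 dispensing solution, before mixing / Also added: Serine-hydrolase probe FP-Rh, 375 nM pre-mixing / Dosing: 7.94 µM single dose, 0.794% DMSO / Timing: enzyme-compound preincubation 30 min, then probe labeling 45 min, 25 °C / Signal: FP readout at 525/598 nm / Controls: DMSO-treated enzyme wells and wells lacking RBBP9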
Yeast life ext: extends the lifespan of yeast | S. cerevisiae growth with nicotinamide, OD615; deaD strain in restrictive glucose medium | inhibition of the nicotinamide effect, % at 10 µM | actives 0.68% (n = 130,000) | AID 775;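 active = inhibition above a set limit, placed 3 SD over the median of all compounds, cut at about 26% in these data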;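 also: 0% = nicotinamide-treated wells and 100% = cells grown without nicotinamide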
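Assay system: engineered S. cerevisiae DeaD replicative-lifespan strain, galactose-grown log-phase cells; Buffer or medium: CSMM-D glucose medium, restrictive; Probe or stimulus: nicotinamide 1.5 mM; Compound: single dose 10 µM compound, 0.25% DMSO; Schedule: 4 h preincubation then 48 h treatment at 30 °C; Technique: OD615 measurement.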
p47phox inh: blocks human p47phox regulatory protein of NADPH oxidases; P14598; p47phox/p22phox peptide binding, fluorescence polarization, 2 h; inhibition, % at 24.7 µM; actives 0.53% (n = 220,000);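 active = inhibition above about 30%, limit read from the data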;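 also: 0% = p47phox with labelled peptide and 100% = labelled peptide alone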
Target sequence (P14598 whole entry, looked up): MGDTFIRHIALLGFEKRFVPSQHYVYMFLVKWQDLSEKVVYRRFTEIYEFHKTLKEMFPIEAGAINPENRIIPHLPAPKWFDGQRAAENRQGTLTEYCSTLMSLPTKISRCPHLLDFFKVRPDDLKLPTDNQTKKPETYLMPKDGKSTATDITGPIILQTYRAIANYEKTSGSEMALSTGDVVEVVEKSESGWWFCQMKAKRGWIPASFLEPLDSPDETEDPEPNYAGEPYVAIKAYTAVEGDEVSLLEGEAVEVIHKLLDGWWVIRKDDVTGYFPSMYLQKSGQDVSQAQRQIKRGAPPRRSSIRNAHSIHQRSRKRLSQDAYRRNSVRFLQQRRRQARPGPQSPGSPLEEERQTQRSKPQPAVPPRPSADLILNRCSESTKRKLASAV
Tb hexokinase: T. brucei hexokinase 1 inhibition. recombinant TbHK1, G6PDH-coupled NADH A340. inhibition, % at 10 µM. actives 0.11% (n = 220,000);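 active = inhibition of 50% or more in the single-dose primary screen; inactive = inhibition below 50%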
An asterisk follows results filed as active; . = no result shown. Sampled rows, rich in hits. Any-hit rate of the full collection: about 1.6%.

SMILES	SDO1 yeast rescue	Yeast growth inh	RBBP9 inh	Yeast life ext	p47phox inh	Tb hexokinase
CC(=O)Nc1ccc(S(=O)(=O)N2CCN(Cc3cccs3)CC2)cc1	.	.	-6	.	-8	1
CC(=O)Nc1ccc(C(=O)N/N=C/c2cc(Br)cc(Br)c2O)cc1	.	.	-7	.	-13	-3
CCCCNC(=S)NCc1ccc2c(c1)cc(C)n2C	0.04	45*	-5	-2	-8	4
N/C(=N/OC(=O)c1ccc(Cl)cc1)c1ncc([N+](=O)[O-])s1	.	.	-4	.	3	-17
CC1CCN(S(=O)(=O)c2ccc(C(=O)N3CCN(c4ccccc4F)CC3)cc2)CC1	.	.	-6	.	-8	2
CN1CCS/C1=C/C=C1\SC(=S)N(CC(=O)O)C1=O	.	.	-5	.	-101	-8
Cc1ccc(P(=O)(O)c2ccc(C)cc2)cc1	1.9	-11	-9	-6	65*	6
O=C(CSc1nc2ccccc2c(=O)n1-c1ccccc1)NCc1ccc2c(c1)OCO2	-0.86	-22	-5	-13	53*	-3
COC(=O)CC1=NN(c2ccccc2)C(=O)/C1=C\c1ccc(OC)cc1	-0.3	-38	-6	53*	-3	-2
COCCNC(=O)CN1C(=O)NC2(CCCCCC2)C1=O	.	.	-10	.	-3	4
O=C(NC(=S)N1CCc2ccccc21)c1ccccc1Br	-1.4	-24	-4	27*	-6	-10
CCCCOC(=O)c1ccc(NC(=O)c2c(OC)cccc2OC)cc1	.	.	-5	.	37*	4
COc1ccc2nc(N=Nc3c(O)ccc4ccccc34)sc2c1	-0.66	-32	-3	-3	34*	8
Cc1c(C(=O)Oc2ccc(-c3cnc4ccccc4n3)cc2)cccc1[N+](=O)[O-]	-1.6	-26	0	0	17	-17
Cc1cc(N2CCCC2)c(F)cc1/C=C\[N+](=O)[O-]	.	.	2	.	79*	2
CCC(C)OC(=O)C1C(c2ccccc2)C(C(=O)O)C1c1ccccc1 (stereo not drawn)	-0.9	-10	5	37*	-5	-9
CCN(Cc1ccncc1)Cc1c(O)ccc2cc(Br)ccc12	.	.	-4	.	14	4
Cc1ccc(NP(=O)(Nc2ccc(C)cc2)Nc2ccc(C)cc2)cc1	.	.	-10	.	-7	3
N#CC1(c2ccccc2)CCC(=O)N1Cc1ccccc1 (stereo not drawn)	.	.	-5	.	-14	-6
CCN(CC)c1ccc(/C=C2\CCC(/C=C(\C#N)C(=O)Nc3ccccc3F)=C2N2CCOCC2)cc1	0.91	-63	-12	-1	120*	-14
O=C(NCc1ccc(Cl)cc1)c1ccccc1CCc1ccccc1	-1.3	-9	-3	41*	-6	3
CC(C)(CN1CCc2ccccc2C1)NS(=O)(=O)c1ccc(Cl)cc1	.	.	-8	.	-7	3
Cc1ccc2[nH]c3c(c2c1)CN(C(=O)CN1c2ccc(F)cc2CCC1C)CC3 (stereo not drawn)	-0.82	-42	4	-5	196*	-8
COC(=O)CN1C(=O)N/C(=C/c2ccccc2OC)C1=O	.	.	1	.	-4	-33
CCOc1ccc2nc(N3C(=O)CNC3=S)sc2c1	.	.	-13	.	-9	-8
SMILES	SDO1 yeast rescue	Yeast growth inh	RBBP9 inh	Yeast life ext	p47phox inh	Tb hexokinase
O=C1CSC(=S)N1c1cccnc1	0.53	44*	0	-2	-27	-2
COc1cc(/C=C2\C(=O)ON=C2c2ccccc2)cc(OC)c1OC	-0.18	48*	-5	17	7	2
O=C(CSc1cccc[n+]1[O-])c1cc2ccccc2o1	1.1	99*	1	-10	-3	-11
CN=c1scc(-c2cccs2)n1/N=C/c1ccccc1O	-0.03	-8	4	-5	-6	23
c1ccc(-c2ccc(OCCCNC3CCCC3)cc2)cc1	.	.	8	.	-9	6
CC1=C(C(=O)OC2CCCC2)C(c2coc3ccccc3c2=O)C2=C(CC(C)(C)CC2=O)N1 (stereo not drawn)	.	.	2	.	-16	-17
O=C(CC(=O)c1ccccc1O)c1ccc(F)cc1	-2.7	53*	-2	-18	-11	-11
CN(C)c1cccc2c(S(=O)(=O)N3CCOCC3)cccc12	-0.34	-90	-4	5	59*	-19

Screening results deposited in PubChem BioAssay by several laboratories.
